Shown are actives, neighbours in structure and some others; about 4.1% of the full set was active somewhere.
RGS4 act: RGS4 potentiators or activators, primary screen, cell-based, HEK293 M3R inducible RGS4, calcium flux; B-score at 10 µM; hit rate 0.92% among 310,000; AID 463111, 2010; carbachol calcium flux Fluo4; stronger effect = lower value;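 active = B-score of the integrated calcium signal more than 4 SD below the library mean, with starting fluorescence not abnormally high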;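 also: negative B-score means reduced calcium response which marks RGS4 activation or potentiation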
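Assay system: Inducible-RGS4 HEK293 cells carrying M3 receptor | Schedule: Compound preincubation 20 min at room temperature before agonist | Signal: Kinetic calcium fluorescence imaging with Fluo4-AM dye, 2 µM | Read-out basis: B score from integrated fluorescence ratio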
Kir21 block: inhibitors of mouse Kir2.1 inward-rectifier potassium channel; HEK293-Kir2.1, FluxOR thallium flux fluorescence; stronger effect = lower value; hit rate 0.85% among 310,000; B-score at 10 µM; Inward rectifier potassium channel 2 (Mus musculus), P35561; AID 1672, 2009;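 active = fluorescence ratio B-score at or below minus 3 SD of library scores, with starting-brightness B-score within 2 SD, cut at about -4.2 in these data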;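 also: channel flux triggered by added potassium and thallium sulfate stimulus; B-score of peak minus minimum fluorescence over baseline after thallium stimulus; more negative B-score means stronger Kir2.1 block with less thallium influx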
Target sequence (P35561 whole entry, looked up): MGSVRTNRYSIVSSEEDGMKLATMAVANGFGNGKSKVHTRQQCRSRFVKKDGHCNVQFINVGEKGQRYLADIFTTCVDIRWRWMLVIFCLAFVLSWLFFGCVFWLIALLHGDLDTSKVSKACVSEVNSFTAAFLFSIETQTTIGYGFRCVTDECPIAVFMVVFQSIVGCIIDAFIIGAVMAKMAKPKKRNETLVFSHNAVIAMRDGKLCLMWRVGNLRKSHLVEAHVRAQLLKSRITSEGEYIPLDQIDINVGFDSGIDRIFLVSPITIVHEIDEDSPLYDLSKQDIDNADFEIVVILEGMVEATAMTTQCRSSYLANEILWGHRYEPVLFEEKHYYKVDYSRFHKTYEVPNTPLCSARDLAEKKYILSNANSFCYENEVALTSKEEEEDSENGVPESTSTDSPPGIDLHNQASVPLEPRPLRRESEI
MrgX1 allo act: positive allosteric modulators of MrgX1, primary screen, HEK293 cells, Fluo-4 calcium flux | Mas-related G-protein coupled receptor member X1 (Homo sapiens), Q96LB2 | FDSS; stronger effect = higher value | B-score at 10 µM | hit rate 0.63% among 310,000;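 active = plate-corrected calcium response at least 3 library SD above typical, normal starting fluorescence, not activating the receptor alone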;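 also: compound read alongside a low EC10 to EC30 dose of BAM8-22 agonist; peak minus trough fluorescence over baseline measured at the second addition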
MrgX1 antag: antagonists of human MrgX1 receptor, primary screen, HEK293 cells, Fluo-4 calcium flux | hit rate 1.3% among 310,000 | B-score at 10 µM | BAM8-22 antagonism; stronger effect = lower value;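 active = calcium-response B-score plate-corrected more than 3 library SD below zero, starting fluorescence within 5 deviations, no agonist response on first addition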;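 also: peak minus trough fluorescence over baseline after final BAM8-22 challenge near maximal dose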
MrgX1 ag: agonists of human MrgX1 receptor, primary screen, HEK293 cells, Fluo-4 calcium flux; Mas-related G-protein coupled receptor member X1 (Homo sapiens), Q96LB2; Fluo-4 calcium fluorescence, agonist mode; stronger effect = higher value; B-score at 10 µM; hit rate 0.44% among 310,000;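 active = calcium response B-score plate-corrected fluorescence ratio at least 3 library SD, with starting fluorescence B-score inside 5 SD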
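times = overnight plating, then 30 min 37 °C plus 30 min room-temperature dye loading | assay system = stable human MrgX1 HEK293 cell line | input = fifteen thousand cells per well | signal = kinetic calcium dye fluorescence, Fluo-4 NW | dosing = compound delivered in addition one of three | read-out = B-scored fluorescence response ratio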
RGS4 block: RGS4 inhibitors, primary screen, cell-based, HEK293 M3R inducible RGS4, calcium flux. AID 463165, 2010. Fluo-4 calcium flux; stronger effect = higher value; triggered by carbachol at its EC20. hit rate 0.45% among 310,000. Regulator of G-protein signaling 4 (Homo sapiens), P49798. B-score at 10 µM;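 active = B-score, a plate-corrected calcium signal, over three deviations above library mean, with baseline fluorescence within five deviations of library mean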;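 also: RGS4 expression induced by doxycycline in cells with stable M3 receptor; B-score is computed from the integrated fluorescence ratio over baseline after carbachol; higher B-score means a larger calcium signal and so more RGS4 inhibition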
Target sequence (P49798 whole entry, looked up): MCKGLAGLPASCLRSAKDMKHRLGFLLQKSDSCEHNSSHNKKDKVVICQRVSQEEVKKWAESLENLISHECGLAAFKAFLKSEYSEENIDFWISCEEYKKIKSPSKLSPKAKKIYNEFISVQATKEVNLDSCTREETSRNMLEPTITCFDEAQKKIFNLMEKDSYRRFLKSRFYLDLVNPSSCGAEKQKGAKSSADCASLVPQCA
RGS4 inh valid: enhanced carbachol calcium response, M3R/RGS4 cells, RGS4 inhibitor project, cell-based, validation screen, HEK293 M3R/RGS4, calcium flux | shares compounds with RGS4 block | carbachol calcium Fluo-4 fluorescence; carbachol added at its EC20; 0 = buffer wells, 100 = carbachol control | calcium response, % at 10 µM | hit rate 65% among 1,700 | AID 492999, 2010;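 active = duplicate-averaged calcium response above the buffer-only control mean plus 5 SD of those controls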;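 also: integrated fluorescence ratio F max minus min over baseline F0; higher response in RGS4-induced cells means RGS4 inhibition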
M3R Ca ctr: carbachol calcium response in non-induced M3R cells, confirmation, counter-screen for RGS4 inhibitor project, cell-based, HEK293 M3R | carbachol calcium Fluo-4; submaximal (EC20) carbachol stimulus; buffer wells 0%, carbachol control wells 100% | shares compounds with RGS4 block | hit rate 20% among 1,900 | activity (percent), % at 10 µM; call rule not given here;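 also: RGS4 induction absent so cells express M3R without RGS4; higher means more calcium signal and flags a non-specific hit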
RGS4 inh ctr2: signal in non-induced cells without carbachol, RGS4 inhibitor counter-screen; hit rate 22% among 1,900; HEK293 M3R/RGS4 non-induced, Fluo-4 calcium, no carbachol; normalised: buffer wells 0%, carbachol wells 100%; shares compounds with RGS4 block; calcium response (agonist-mode artifact), % at 10 µM;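 active = duplicate-averaged calcium rise in uninduced cells above buffer wells' mean plus 5 SD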
* hit, by the source's call; i = inactive; / = not tested or not shown.

SMILES	RGS4 act	Kir21 block	MrgX1 allo act	MrgX1 antag	MrgX1 ag	RGS4 block	RGS4 inh valid	M3R Ca ctr	RGS4 inh ctr2
CCCNC(=O)c1ccc(COc2ccc(C(C)(C)C)cc2)o1	i	0.92	i	i	i	i	/	/	/
O=C(N/N=C/c1ccc(-c2cccc([N+](=O)[O-])c2)o1)[C@H]1C[C@@H]1c1ccccc1	i	-3.98	i	i	i	5.66*	i	i	i
CCOC(=O)c1nn(-c2cc(C(=O)OC)cc(C(=O)OC)c2)cc1O	i	1.37	i	i	i	i	/	/	/
S=c1[nH]nc(-c2ccncc2)n1/N=C/C(Cl)=C\c1ccccc1	i	-0.41	i	i	i	9.84*	20.5%*	44.0%*	i
O=C(Cn1ccc(C(F)(F)F)n1)N=Nc1c(O)[nH]c2ccccc12	i	1.11	i	i	i	i	/	i	i
COc1ccc(C2=Nn3c(nnc3-c3ccccc3OC)SC2)cc1OC	i	-1.87	i	i	i	8.2*	20.5%*	33.5%*	i
COc1ccc(Nc2nc(-c3ccc(OC)cc3)cs2)cc1	i	-1.49	i	i	i	i	i	i	i
COc1cc(/C=C2/C(=O)NN(c3cccc(F)c3)C2=O)ccc1OC(=O)c1ccco1	i	-9.79*	i	i	i	i	/	i	i
CC(C)=CCc1c(O)cc2c(=O)c3ccc(O)cc3oc2c1O	i	0.22	i	i	i	10.7*	9.0%*	i	i
CCc1nnc(SCc2ccc(C(=O)OC)o2)n1N	i	-1.18	i	i	i	i	/	/	/
c1cc2ccc3ccc(CN4CCOCC4)c4ccc(c1)c2c34	i	0.31	i	i	i	i	/	/	/
Cn1c(=O)[nH]c(=O)c2c1nc([N+](=O)[O-])n2Cc1ccccc1	i	-1.2	i	i	i	11.6*	71.0%*	42.0%*	i
COc1ccc(-n2c(CNc3ccc(C)cc3)nnc2SCc2ccccc2)cc1	i	-3.18	i	i	i	i	/	i	i
Cc1cc(N2CCOCC2)n2ncc(-c3ccc(Cl)cc3)c2n1	i	-0.07	i	i	i	i	i	i	i
CC(=O)CCc1oc2ccc(NC(C)=O)cc2c1-c1ccc(C)o1	i	1.56	i	i	i	5.31*	i	i	i
COC(=O)c1cc(=O)n(-c2ccccc2)c(=Nc2ccccc2)s1	i	-0.55	i	i	i	8.05*	19.0%*	i	i
Cc1ccc(C)c(/C=C/C(=O)c2ccccc(=O)c2O)c1	i	-2.71	i	i	i	7.5*	14.5%*	i	39.5%*
Cc1ccc(S(C)(=O)=N/C=C2\C(=O)c3sccc3N(C)S2(=O)=O)cc1 (stereo unspecified)	i	0.05	i	i	i	6.42*	7.5%*	i	i
C=CCN1C(=O)/C(=C/c2ccc(-c3ccc(F)cc3)o2)SC1=S	i	-0.05	i	-5.6*	i	14.3*	33.5%*	i	59.5%*
Cc1ccc2[nH]cc(S(=O)(=O)c3ccc(C(C)C)cc3)c(=O)c2c1	i	-1.58	i	i	i	i	/	/	/
CCCOc1ccc(C2C(C(=O)c3ccc(C)o3)=C(O)C(=O)N2Cc2ccco2)cc1OCC (stereo unspecified)	i	-0.12	i	i	i	i	/	/	/
Nc1nc(Nc2ccccc2)nc(NCc2ccco2)c1[N+](=O)[O-]	i	-1.72	i	i	i	i	i	i	i
CC(=O)Nc1cccc(C(=O)/C=C/c2ccc(Br)cc2)c1	i	-5.97*	i	i	i	7.22*	i	i	i
CNc1nc2c(N)ncnc2n1[C@H]1O[C@@H](CO)[C@H](O)[C@@H]1O	i	0.54	i	i	i	6.84*	13.0%*	35.5%*	i
Cc1cc(C)n(-c2cc(C(C)(C)C)nc3c(-c4ccc(Cl)cc4)cnn23)n1	i	0.09	i	i	i	8.56*	33.0%*	i	i
SMILES	RGS4 act	Kir21 block	MrgX1 allo act	MrgX1 antag	MrgX1 ag	RGS4 block	RGS4 inh valid	M3R Ca ctr	RGS4 inh ctr2
O=C(Nc1nnc(-c2ccc3c(c2)OCCO3)o1)C1CCCCC1	i	-0.45	i	i	i	8.41*	7.0%*	i	i
O=C(COc1cccc(Br)c1)N/N=C/C(=O)c1ccccc1	i	-0.03	i	i	i	4.69*	8.0%*	i	i
O=C1NC(=S)S/C1=C\c1coc2ccc(O)cc2c1=O	i	2.06	i	i	i	6.34*	26.0%*	65.0%*	i
COc1ccc(NC(=O)Cn2nnc(C(=O)NCCc3ccccc3)c2N)c(OC)c1	i	0.15	i	i	i	i	/	/	/
O=c1c(O)c(-c2ccc(O)c(O)c2)oc2cc(O)cc(O)c12	i	0.76	8.79*	i	i	5*	33.5%*	40.0%*	i
Oc1ccc(N=Nc2ccccc2)o1	i	-2.43	i	i	i	4.92*	7.5%*	i	i
CCCCC1=CC2=C(c3ccco3)C(=O)C(C)(OC(=O)c3ccc(OC)cc3)C(=O)C2=CN1c1ccccc1 (stereo unspecified)	i	0.02	i	i	i	i	/	i	i
COc1ccc(NC(=O)CC2C(=O)NCCN2C(=O)Nc2ccc(C(F)(F)F)cc2)cc1 (stereo unspecified)	i	0.42	i	i	i	8.84*	20.5%*	29.0%*	i

Screening data from PubChem BioAssay.
